Assay [1] addresses LL-diaminopimelate aminotransferase, chloroplastic (Arabidopsis thaliana) (UniProt Q93ZN9). Kind of assay: Inhibition of Arabidopsis thaliana LL-DAP-AT expressed in Escherichia coli at 10 uM by aminobenzaldehyde-based assay. A digest of the protocol: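 Robotic 96-well screen against C-terminal His6-tagged A. thaliana LL-DAP-AT (0.0043 mg/mL final) in 100 mM HEPES-KOH pH 7.6, with 8.5 mM 2-oxoglutarate, 7 mM OAB and 2.0 mM LL-DAP final. Inhibitor 10 µM final in DMSO, assuming MW 500. Absorbance at 440 nm read in triplicate before enzyme addition and after 3 h at room temperature. Activity taken relative to no-inhibitor wells; no-enzyme wells served as blank.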

Assay [2] has as its target LL-diaminopimelate aminotransferase, chloroplastic (Arabidopsis thaliana, UniProt Q93ZN9). The assay can be described thus: Inhibition of Arabidopsis thaliana LL-DAP-AT expressed in Escherichia coli by aminobenzaldehyde-based assay. The following applies: read-out: IC50. In outline: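 His6-tagged A. thaliana LL-DAP-AT (0.0043 mg/mL final) in 1 mL cuvettes with 100 mM HEPES-KOH pH 7.6, 8.5 mM 2-OG, 7 mM OAB and 2.0 mM LL-DAP. Inhibitor at 5–200 µM final, added in 50 µL DMSO. A440 followed for 200 min, read every 2 min.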

Assay [3] deals with LL-diaminopimelate aminotransferase, chloroplastic (Arabidopsis thaliana) (UniProt Q93ZN9). The assay can be described thus: Inhibition of Arabidopsis thaliana LL-DAP-AT expressed in Escherichia coli assessed as time independent type of inhibition by aminobenzaldehyde-based assay. A digest of the protocol: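 Enzyme (100 µL) and inhibitor (50 µL) were preincubated for six different times, then added to 850 µL of OAB-coupled substrate buffer. Inhibitor level was chosen from the IC50. A440 recorded as in the IC50 assay, with positive and no-enzyme controls. Time independence was judged by whether percent inhibition changed with preincubation time.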

In a further assay the test system is Escherichia coli. Kind of assay: Antimicrobial activity against Escherichia coli DH5alpha at <200 ug/mL. Format: functional, organism-based. A digest of the protocol: (§1)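 Soft agar overlay (0.75% w/v) seeded with 1% overnight culture of indicator strain, poured over 1.5% w/v solid agar; LB medium for Gram-negative, M17 for Gram-positive. 10 µL of test solution spotted and air-dried, with solvent controls (acetonitrile or methanol). Incubated overnight, 37 °C Gram-negative, 30 °C Gram-positive; scored for growth-inhibition halos.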

A further assay relates to Pseudomonas aeruginosa. The assay can be described thus: Antimicrobial activity against Pseudomonas aeruginosa ATCC 15442 at <200 ug/mL. Type of assay: functional, organism-based. In outline: as §1
In another assay the test system is Salmonella typhimurium. Kind of assay: Antimicrobial activity against Salmonella Typhimurium ATCC 23564 at <200 ug/mL. Type of assay: functional, organism-based. The following applies: Salmonella enterica subsp. enterica serovar Typhimurium. A digest of the protocol:
as §1

A further assay deals with Staphylococcus aureus. Kind of assay: Antimicrobial activity against Staphylococcus aureus ATCC 25923 at <200 ug/mL. Format: functional, organism-based. In outline:
as §1

Another assay deals with Carnobacterium divergens. The assay can be described thus: Antimicrobial activity against Carnobacterium divergens LV13 at <200 ug/mL. Format: functional, organism-based. A digest of the protocol:
as §1

For assay [4], the target named is LL-diaminopimelate aminotransferase, chloroplastic (Arabidopsis thaliana) (UniProt Q93ZN9). Kind of assay: Inhibition of Arabidopsis thaliana LL-DAP-AT expressed in Escherichia coli assessed as time dependent type of inhibition by aminobenzaldehyde-based assay. A digest of the protocol: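 Recombinant C-terminal His6-tagged enzyme (0.043 mg/mL, 100 µL) preincubated with 50 µL inhibitor (stock chosen from IC50 measurements) for six different times. Mixture then added to 850 µL substrate buffer: 100 mM HEPES-KOH pH 7.6, 2-oxoglutarate, 2-aminobenzaldehyde, racemic DAP. Absorbance at 440 nm recorded for 200 min. Percentage inhibition compared across preincubation times; no-inhibitor and no-enzyme controls included.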

SMILES strings stand for the structures. The source made the active and inactive calls. The rule behind the calls is not given here.

Chain of LL-diaminopimelate aminotransferase, chloroplastic (Q93ZN9 whole entry): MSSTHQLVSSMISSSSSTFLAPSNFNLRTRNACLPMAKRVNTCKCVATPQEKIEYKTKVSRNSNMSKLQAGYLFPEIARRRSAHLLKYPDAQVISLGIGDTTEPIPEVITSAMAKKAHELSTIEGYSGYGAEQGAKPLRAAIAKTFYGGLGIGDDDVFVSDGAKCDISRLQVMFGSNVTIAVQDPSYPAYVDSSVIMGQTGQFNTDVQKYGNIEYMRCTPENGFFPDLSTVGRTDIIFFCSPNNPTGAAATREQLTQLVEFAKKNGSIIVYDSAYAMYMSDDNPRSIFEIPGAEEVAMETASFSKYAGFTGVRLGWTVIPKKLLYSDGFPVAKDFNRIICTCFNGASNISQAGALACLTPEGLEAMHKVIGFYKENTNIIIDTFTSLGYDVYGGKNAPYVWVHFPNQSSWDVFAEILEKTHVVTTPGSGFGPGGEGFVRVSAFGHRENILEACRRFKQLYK
Chain of LL-diaminopimelate aminotransferase, chloroplastic (Arabidopsis thaliana) (Q93ZN9 whole entry): as above

With `O=C1OC(c2ccccc2)=C/C1=N\Nc1ccccc1C(=O)O`, in [1], the inhibition – broadly, the drop in the measured response relative to a control, in per cent – turned out to be 16%. Also, the IC50 (usually the concentration that gives 50% inhibition) in [2] worked out at 39 µM. Further, in [3], the inhibition result is “Active”. Further, the inhibition entry with Escherichia coli, in the assay with Pseudomonas aeruginosa, in the assay on Salmonella typhimurium, in the assay with Staphylococcus aureus and with Carnobacterium divergens was “inactive” throughout.

The molecule `O=C(Cn1c(/C=C2/C(=O)NC(=S)N(c3ccccc3)C2=O)cc2ccccc21)Nc1ccccc1` came in with an inhibition in [1] of 45%. Besides, the IC50 in [2] was 33 µM. For the same molecule, the inhibition entry in assay [4] was “Active”.

In turn, `Cc1cc(C=C2C(=O)NC(=S)NC2=O)c(C)n1C` yielded an inhibition in [1] of 15%. The IC50 in assay [2] is 25 µM. In addition, the inhibition result in [3] is “Active”. The inhibition result with Escherichia coli, with Pseudomonas aeruginosa, with Salmonella typhimurium, in the assay with Staphylococcus aureus and with Carnobacterium divergens was “inactive” each time.

The values above are taken from ChEMBL document CHEMBL1157640, “Exploration of inhibitors for diaminopimelate aminotransferase” (Bioorg Med Chem, 2010).
